Data set [1] can be described thus: Induction of locomotor activity in C57BL/6J mouse assessed as increase in traveled distance every 10 mins at 10 to 30 mg/kg, ip. The data set is classed as organism-based. The note with it: in vivo.
Data set [2] is described as follows: Stability in mouse liver microsomes assessed as compound remaining at 10 uM in absence of NADPH regenerating system measured after 60 mins by LC/MS/MS method. The data set is classed as ADME, microsome. Particulars: read-out: Stability. (In general: Liver microsomes are a subcellular fraction often used to study metabolism.)
For data set [3], the target named is T1, D(2) dopamine receptor (Homo sapiens, UniProt P14416). Kind of data set: Displacement of [3H]N-methylspiperone from human D2R expressed in HEK293 cell membranes incubated for 1 hr by radioligand binding assay. In outline: (§1)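 Membranes from HEK293 cells stably expressing human D2R (20 µg protein) or D4R (30 µg protein). Buffer: EBSS with 0.2 mM sodium metabisulfite and 0.4 nM [3H]N-methylspiperone. Test compound at 11 half-log dilutions (100 µM–100 pM or 10 µM–10 pM) in 30% DMSO vehicle. Incubated 1 h at room temperature; nonspecific binding with 10 µM butaclamol.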
T1 sequence (P14416 whole entry): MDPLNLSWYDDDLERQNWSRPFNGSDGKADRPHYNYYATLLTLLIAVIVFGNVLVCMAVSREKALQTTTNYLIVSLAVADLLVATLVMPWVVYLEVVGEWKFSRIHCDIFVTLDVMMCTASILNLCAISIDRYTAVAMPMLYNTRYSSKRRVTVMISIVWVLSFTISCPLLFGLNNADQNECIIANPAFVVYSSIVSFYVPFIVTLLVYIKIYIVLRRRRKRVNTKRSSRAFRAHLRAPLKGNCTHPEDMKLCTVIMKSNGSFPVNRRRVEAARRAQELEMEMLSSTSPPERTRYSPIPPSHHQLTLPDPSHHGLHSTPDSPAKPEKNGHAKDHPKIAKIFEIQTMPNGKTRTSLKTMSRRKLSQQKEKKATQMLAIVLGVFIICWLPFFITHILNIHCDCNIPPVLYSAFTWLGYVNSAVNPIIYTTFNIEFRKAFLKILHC
On the technique in general: Loss of bound radioactivity is the signal in a displacement assay; it reports binding, not function.

The target of a further data set is D(3) dopamine receptor (Homo sapiens, UniProt P35462). Kind of data set: Displacement of [3H]N-methylspiperone from human D3R expressed in HEK293 cell membranes incubated for 1 hr by radioligand binding assay.
Sequence of D(3) dopamine receptor (P35462 whole entry): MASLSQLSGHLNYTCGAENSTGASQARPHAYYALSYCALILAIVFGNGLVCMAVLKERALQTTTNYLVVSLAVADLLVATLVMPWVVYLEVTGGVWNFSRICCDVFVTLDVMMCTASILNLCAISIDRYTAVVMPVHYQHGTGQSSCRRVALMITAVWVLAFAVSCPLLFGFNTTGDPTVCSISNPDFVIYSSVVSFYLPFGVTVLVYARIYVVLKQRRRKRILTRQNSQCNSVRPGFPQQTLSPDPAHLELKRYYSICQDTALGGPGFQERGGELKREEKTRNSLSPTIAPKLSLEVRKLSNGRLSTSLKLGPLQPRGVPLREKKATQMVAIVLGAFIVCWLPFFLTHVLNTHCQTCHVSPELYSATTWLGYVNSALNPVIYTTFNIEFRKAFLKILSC
Data set [4] can be described thus: Induction of locomotor activity in C57BL/6J mouse assessed as increase in traveled distance every 10 mins at 10 mg/kg, ip. The data set is classed as organism-based. The note with it: in vivo.
The target of data set [5] is T2, Sodium-dependent dopamine transporter (Homo sapiens, UniProt Q01959). Kind of data set: Displacement of [3H]WIN35,428 from wild type human DAT expressed in COS7 cell membranes incubated for >90 mins by radioligand binding assay. On the set-up: species or system COS-7.
T2 sequence (Q01959 whole entry): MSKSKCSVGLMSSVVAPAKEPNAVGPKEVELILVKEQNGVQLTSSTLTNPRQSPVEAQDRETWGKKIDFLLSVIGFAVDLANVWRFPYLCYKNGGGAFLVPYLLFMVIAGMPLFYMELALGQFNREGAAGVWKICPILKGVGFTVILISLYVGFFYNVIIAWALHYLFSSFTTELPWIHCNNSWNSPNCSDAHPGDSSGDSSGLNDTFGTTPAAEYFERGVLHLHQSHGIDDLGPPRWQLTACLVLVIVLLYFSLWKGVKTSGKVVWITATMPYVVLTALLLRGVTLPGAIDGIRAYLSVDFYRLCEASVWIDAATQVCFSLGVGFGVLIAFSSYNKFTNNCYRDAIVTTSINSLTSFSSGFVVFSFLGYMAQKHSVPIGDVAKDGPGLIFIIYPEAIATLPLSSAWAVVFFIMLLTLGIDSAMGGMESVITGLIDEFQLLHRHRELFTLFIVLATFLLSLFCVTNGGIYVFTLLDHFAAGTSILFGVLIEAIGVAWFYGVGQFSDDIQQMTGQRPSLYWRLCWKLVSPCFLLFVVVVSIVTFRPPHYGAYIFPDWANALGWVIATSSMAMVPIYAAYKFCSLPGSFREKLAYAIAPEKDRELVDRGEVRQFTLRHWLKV
Data set [6] in a line: Displacement of [3H]WIN35,428 from human DAT Y156F mutant expressed in COS7 cell membranes incubated for >90 mins by radioligand binding assay. Particulars: cos-7.
A short description of data set [7]: Stability in mouse liver microsomes assessed as compound remaining at 10 uM in presence of NADPH regenerating system measured at 60 mins by LC/MS/MS method. The note with it: read-out: Stability. The data set is classed as ADME. In outline: (§2)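 Mouse liver microsomes (0.5 mg/mL) in 100 mM potassium phosphate pH 7.4 with NADPH regenerating system. Compound at 10 µM final; testosterone as positive control. Parent compound loss followed over time by LC/MS/MS on a C18 column with formic acid/acetonitrile gradient.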

Data set [8] addresses T2, Sodium-dependent dopamine transporter. Kind of data set: Inhibition of DAT (unknown origin) expressed in COS7 cells assessed as reduction in [3H]DA uptake incubated for 5 mins by beta-scintillation counting method. The data set is classed as cell-based, COS-7.
A further data set addresses T3, D(4) dopamine receptor (Homo sapiens, UniProt P21917).
T3 sequence (P21917 whole entry): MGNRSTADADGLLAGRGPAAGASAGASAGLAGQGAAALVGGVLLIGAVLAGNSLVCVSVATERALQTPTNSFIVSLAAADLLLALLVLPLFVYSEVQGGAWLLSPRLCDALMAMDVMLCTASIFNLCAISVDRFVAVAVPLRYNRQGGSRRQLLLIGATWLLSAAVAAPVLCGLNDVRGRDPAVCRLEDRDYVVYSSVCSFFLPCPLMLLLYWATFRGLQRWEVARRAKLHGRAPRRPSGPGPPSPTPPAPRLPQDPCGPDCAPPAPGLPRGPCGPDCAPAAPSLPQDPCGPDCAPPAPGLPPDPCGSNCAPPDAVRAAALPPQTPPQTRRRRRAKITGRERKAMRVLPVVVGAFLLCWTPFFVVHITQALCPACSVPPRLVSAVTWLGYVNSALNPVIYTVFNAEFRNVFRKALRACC
Kind of data set: Displacement of [3H]N-methylspiperone from human D4R expressed in HEK293 cell membranes incubated for 1 hr by radioligand binding assay. In outline:
as §1

For data set [9], the target named is T1, D(2) dopamine receptor. Put plainly: Antagonist activity at DRD2 (unknown origin) expressed in HEK293T cells transfected with Galphai1-RLuc8 and gamma2-GFP10 assessed as inhibition of quinpirole-induced Gi1 activation pre-incubated with quinpirole for 10 mins before compound incubation for 10 mins by BRET assay. The data set is classed as cell-based, HEK-293T. In outline:
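HEK-293T cells co-transfected with Flag-tagged D2 receptor, RLuc8-fused Gαi1, GFP10-fused Gγ and untagged Gβ, using constant total plasmid DNA at various partner ratios. Cells preincubated 10 min with 1 µM quinpirole, then 10 min with test compound. Read-out: BRET as fluorescence at 535 nm after 5 µM coelenterazine 400a.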
(In general: BRET reads energy transfer from a luciferase to a nearby fluorophore.)

Data set [10] in a line: Stability in mouse liver microsomes assessed as half life at 10 uM in presence of NADPH regenerating system by LC/MS/MS method. The data set is classed as ADME. Particulars: for half-life at 10 µM: liver microsomes. The gist of the method:
as §2

Data set [11] can be described thus: Stability in mouse liver microsomes assessed as compound remaining at 10 uM in presence of NADPH regenerating system measured up to 70 mins by LC/MS/MS method. The data set is classed as ADME. Particulars: read-out: Stability.
In data set [12] the target is Sigma non-opioid intracellular receptor 1 (Cavia porcellus, UniProt Q60492). Put plainly: Displacement of [3H](+)-pentazocine from sigma1 receptor in whole-guinea pig brain minus cerebellum homogenates incubated for 120 mins by radioligand binding assay. The gist of the method: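 Guinea pig whole-brain (minus cerebellum) membranes, 8.0 mg OWW per tube, in 50 mM Tris-HCl pH 8.0 with 3 nM [3H](+)-pentazocine. Incubated 120 min at room temperature. Nonspecific binding defined by haloperidol. Stopped by GF/B filtration and scintillation counting. IC50 from nonlinear regression, converted to Ki. At least three independent experiments, each in triplicate.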
Sequence of Sigma non-opioid intracellular receptor 1 (Q60492 whole entry): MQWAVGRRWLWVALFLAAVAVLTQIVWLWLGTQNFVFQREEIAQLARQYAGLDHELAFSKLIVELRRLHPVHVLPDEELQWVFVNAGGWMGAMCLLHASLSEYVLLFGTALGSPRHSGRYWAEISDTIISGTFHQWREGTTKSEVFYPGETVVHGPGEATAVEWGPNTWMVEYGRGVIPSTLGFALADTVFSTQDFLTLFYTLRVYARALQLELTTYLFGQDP

A short description of data set [13]: Induction of locomotor activity in C57BL/6J mouse assessed as increase in traveled distance every 10 mins at 3 and 10 mg/kg, ip. Particulars: in vivo. The data set is classed as organism-based.

`[O-][S+](CCN1CCN(CC(O)Cc2ccccc2)CC1)C(c1ccc(F)cc1)c1ccc(F)cc1` (stereo not drawn): the Activity result in data set [1] was “Dose-dependent effect”; in data set [4], “Non-Toxic”. Moreover, the remaining at 1 h, 10 µM in data set [2] was over 95%; in [7] it was 4%. Also, the inhibitory constant (Ki) at D(2) dopamine receptor [3] worked out at 78.6 nM; at D(3) dopamine receptor, 652 nM; in [5], 6.5 nM; in [6], 97 nM; in data set [8], 12 nM; on D(4) dopamine receptor, 1750 nM. At D(2) dopamine receptor [9], the IC50 was over 10000 nM. Besides, in data set [10] (microsomes, 10 µM), the t1/2 came out at 0.217 h.
For `CC(O)CN1CCN(CCSC(c2ccc(F)cc2)c2ccc(F)cc2)CC1` (stereo not drawn), the remaining at 1 h, 10 µM in [2] is over 95%. Besides, the Ki at D(2) dopamine receptor [3] was 693 nM; at D(3) dopamine receptor it was 424 nM; in data set [5] it was 101 nM; in data set [6], 267 nM; in data set [8] it was 200 nM; at D(4) dopamine receptor, 6300 nM. Moreover, on D(2) dopamine receptor [9], the IC50 is over 10000 nM. The half-life at 10 µM in data set [10] was 1 h. Further, the remaining at 70 min, 10 µM in data set [11] was determined as 50%.
Take `Fc1ccc(C(SCCNCCCc2ccccc2)c2ccc(F)cc2)cc1`: the inhibition constant Ki on D(2) dopamine receptor [3] is 228 nM; on D(3) dopamine receptor, 65.9 nM; in [12], 159 nM; at D(4) dopamine receptor, 28.1 nM. Besides, the Activity entry in [4] is “Non-Toxic”.
Take `NC(=O)C[S@@+]([O-])C(c1ccccc1)c1ccccc1` [ARMODAFINIL]: the figures for the Activity result in [1] and in [4] were “Dose-dependent effect” and “Toxic”, respectively. Further, the Ki on D(2) dopamine receptor [3] was over 100000 nM; on D(3) dopamine receptor, 39000 nM; in data set [12], over 100000 nM; on D(4) dopamine receptor it was over 100000 nM.
In the case of `COC(=O)[C@H]1[C@@H](OC(=O)c2ccccc2)C[C@@H]2CC[C@H]1N2C` [COCAINE], the Activity result in [13] is given as “Dose-dependent effect”.
`CC(O)CN1CCN(CC[S+]([O-])C(c2ccc(F)cc2)c2ccc(F)cc2)CC1` (stereo not drawn): the remaining at 1 h, 10 µM in data set [2] was over 95%. In addition, the inhibition constant Ki was found to be 298 nM on D(2) dopamine receptor [3]; 480 nM on D(3) dopamine receptor; 1200 nM in data set [5]; 9170 nM in data set [6]; 3820 nM at D(4) dopamine receptor. Further, the half-inhibitory concentration (IC50) on D(2) dopamine receptor [9] was over 10000 nM. The half-life at 10 µM in [10] worked out at 1 h. The remaining at 70 min, 10 µM in [11] was determined as 50%.

A word on the Ki: it is a dissociation constant, usually derived from enzyme kinetics or from competition with a known ligand. A word on the IC50: it is the midpoint of a concentration-inhibition curve. In general, half-life refers to the time needed for the level to fall by half in the phase considered.
